Twelve compounds from ChEMBL document CHEMBL4699408, “Synthesis and evaluation of anticancer activity of new 9-acridinyl amino acid derivatives” (RSC Med Chem, 2020) can be followed below.

Data set [1] addresses DNA topoisomerase 2-alpha (Homo sapiens, UniProt P11388). The data set can be described thus: Inhibition of human topoisomerase 2alpha using supercoiled pNO1 plasmid DNA as substrate incubated for 30 mins by fluorescence based microplate reader analysis.
In the next data set the test system is K562. The data set can be described thus: Cytotoxicity against human K562 cells assessed as reduction in cell viability incubated for 72 hrs by MTT assay. Type of data set: functional, cell-based. To be noted: K562, 72 h. (Tetrazolium dyes change colour on reduction, which living cells bring about.)
For data set [2], the system named is A549. The data set can be described thus: Cytotoxicity against human A549 cells assessed as reduction in cell viability incubated for 72 hrs by MTT assay. The conditions noted are these: A549, 72 h. Type of data set: functional, cell-based.
The test system of the next data set is MRC5. The data set can be described thus: Cytotoxicity against human MRC5 cells assessed as reduction in cell viability incubated for 72 hrs by MTT assay. Type of data set: cell-based. The conditions noted are these: MRC5, 72 h.
The test system of data set [3] is A549. The data set can be described thus: Inhibition of colony formation in human A549 cells at IC50 concentration incubated for 48 hrs followed by cell washing and measured after 10 days by crystal violet staining based assay relative to control. The data set is classed as functional.
Data set [4] concerns A549. The data set can be described thus: Cell cycle arrest in human A549 cells assessed as accumulation in G2/M phase at IC50 concentration incubated for 24 hrs by RNaseA/propidium iodide staining based flow cytometry (reference value: 9 %). The data set is classed as functional. In general terms: A flow cytometer gives signals particle by particle.
The subject of data set [5] is A549. In words: Cell cycle arrest in human A549 cells assessed as accumulation in G2/M phase at IC50 concentration incubated for 48 hrs by RNaseA/propidium iodide staining based flow cytometry (reference value: 11 %). The data set is classed as functional.
In data set [6] the test system is A549. The data set can be described thus: Induction of apoptosis in human A549 cells assessed as early apoptotic cells at IC50 concentration after 48 hrs by annexin V-FITC/propidium iodide staining based flow cytometry (reference value: 0.9 %). Type of data set: functional.
The test system of data set [7] is A549. The data set can be described thus: Induction of apoptosis in human A549 cells assessed as late apoptotic cells at IC50 concentration after 48 hrs by annexin V-FITC/propidium iodide staining based flow cytometry (reference value: 0.7 %). Type of data set: functional.
For another data set, the system named is DNA. In words: Binding affinity to DNA isolated from human A549 cells assessed as intercalating activity at 100 uM after 1 hr by electrophoretic mobility shift assay. The procedure, abridged:
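Genomic DNA isolated from A549 cells (proteinase K/SDS lysis, salt precipitation, ethanol precipitation); 0.5 μg DNA incubated 1 h at room temperature with 100 μM compound in 5 mM Tris-HCl/50 mM NaCl buffer; run on 0.8% agarose gel 4 h at 30 V, GelRed stained; binding read as shift in DNA mobility.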

Data set [8] can be described thus: Cytotoxicity against unstimulated human blood Leucocytes assessed as cell viability at 6.25 to 100 uM incubated for 24 to 72 hrs by MTT assay. The conditions noted are these: leucocyte.
For data set [9], the system named is A549. In words: Induction of cell cycle arrest in human A549 cells assessed as effect on cell cycle distribution at IC50 concentration incubated for 24 to 48 hrs by RNaseA/propidium iodide staining based flow cytometry. Type of data set: functional. The conditions noted are these: time hrs 24-48.
In data set [10] the test system is A549. In words: Cell cycle arrest in human A549 cells assessed as accumulation in SubG1 phase by measuring late apoptotic cells with fragmented DNA content at IC50 concentration incubated for 48 hrs by RNaseA/propidium iodide staining based flow cytometry. The data set is classed as functional.
Data set [11] deals with A549. The data set can be described thus: Cell cycle arrest in human A549 cells assessed as accumulation in S phase at IC50 concentration incubated for 24 hrs by RNaseA/propidium iodide staining based flow cytometry. The data set is classed as functional.

Each structure is given as a SMILES string. Activity calls are given as the source filed them. No cut-off for these calls is given here. Some results are limits rather than exact numbers.

By IC50 is commonly meant the point on the concentration scale where inhibition reaches its midpoint.

DNA topoisomerase 2-alpha, sequence (P11388 whole entry): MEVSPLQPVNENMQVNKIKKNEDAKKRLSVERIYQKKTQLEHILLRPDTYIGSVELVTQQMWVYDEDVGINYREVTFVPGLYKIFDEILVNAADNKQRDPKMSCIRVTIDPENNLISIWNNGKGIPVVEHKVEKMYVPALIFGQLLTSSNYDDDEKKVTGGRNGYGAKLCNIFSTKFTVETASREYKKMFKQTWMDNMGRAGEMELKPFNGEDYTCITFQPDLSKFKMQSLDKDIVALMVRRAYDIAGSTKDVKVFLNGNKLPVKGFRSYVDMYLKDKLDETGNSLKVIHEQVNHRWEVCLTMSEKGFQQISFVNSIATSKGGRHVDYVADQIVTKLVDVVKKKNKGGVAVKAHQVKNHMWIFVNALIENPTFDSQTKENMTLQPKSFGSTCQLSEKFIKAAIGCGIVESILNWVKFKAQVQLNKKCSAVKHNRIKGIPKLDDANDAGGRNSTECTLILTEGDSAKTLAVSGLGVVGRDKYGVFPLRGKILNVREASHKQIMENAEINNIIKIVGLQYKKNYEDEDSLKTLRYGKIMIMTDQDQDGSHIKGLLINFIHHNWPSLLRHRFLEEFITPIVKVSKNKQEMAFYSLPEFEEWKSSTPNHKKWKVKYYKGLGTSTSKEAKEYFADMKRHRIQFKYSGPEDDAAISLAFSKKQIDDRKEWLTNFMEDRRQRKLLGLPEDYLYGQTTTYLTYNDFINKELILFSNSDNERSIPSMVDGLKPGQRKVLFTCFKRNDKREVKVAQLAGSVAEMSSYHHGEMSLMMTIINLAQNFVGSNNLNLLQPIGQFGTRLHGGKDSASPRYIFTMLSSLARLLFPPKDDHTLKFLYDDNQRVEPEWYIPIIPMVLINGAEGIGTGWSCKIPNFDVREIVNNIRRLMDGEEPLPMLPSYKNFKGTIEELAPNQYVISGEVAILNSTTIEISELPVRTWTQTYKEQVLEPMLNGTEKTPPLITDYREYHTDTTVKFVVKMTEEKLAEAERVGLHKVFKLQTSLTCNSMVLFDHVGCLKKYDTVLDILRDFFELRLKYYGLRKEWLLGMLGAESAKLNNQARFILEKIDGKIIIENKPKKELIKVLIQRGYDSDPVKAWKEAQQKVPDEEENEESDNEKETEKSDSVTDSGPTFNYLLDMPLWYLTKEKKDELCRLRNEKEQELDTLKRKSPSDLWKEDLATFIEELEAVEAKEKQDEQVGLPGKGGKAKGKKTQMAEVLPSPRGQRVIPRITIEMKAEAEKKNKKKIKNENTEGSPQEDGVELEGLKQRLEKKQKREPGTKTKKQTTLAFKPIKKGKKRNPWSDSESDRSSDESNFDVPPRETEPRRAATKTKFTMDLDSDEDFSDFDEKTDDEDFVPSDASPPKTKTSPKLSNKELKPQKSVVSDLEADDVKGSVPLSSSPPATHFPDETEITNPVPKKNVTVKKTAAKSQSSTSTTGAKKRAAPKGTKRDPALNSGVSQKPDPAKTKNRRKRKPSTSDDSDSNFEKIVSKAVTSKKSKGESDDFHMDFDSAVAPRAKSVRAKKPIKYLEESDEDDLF

On to `CCCOC(=O)CCNc1c2ccccc2nc2ccccc12`, for which the IC50 came out at 14 µM in [1], 16.4 µM in the data set on K562, 6.3 µM in the data set on A549 [2] and 11.6 µM in the data set with MRC5. In the data set on A549 [3], the “inhibition (INH)” value was greater than 95%. The Activity with A549 [4] is recorded as 12%; with A549 [5] it was 19%; in the data set with A549 [6], 4.6%; with A549 [7], 2.9%; in [8], “Non-Toxic”. Also, the result with DNA was inactive.
For `CCCOC(=O)CCCCCNc1c2ccccc2nc2ccccc12`, the half-maximal inhibitory concentration (IC50) with K562 was 75 µM; with A549 [2], 72.4 µM; in the data set with MRC5, 58.8 µM.
The matching figures for `CCOC(=O)CCCCCNc1c2ccccc2nc2ccccc12`: 34.5 µM, 36.3 µM and 25.1 µM.
The matching figures for `Cn1cc(C[C@H](Nc2c3ccccc3nc3ccccc23)C(=O)O)c2ccccc21`: 42.4 µM, 34.1 µM and 47 µM.
Consider `CCOC(=O)CCCNc1c2ccccc2nc2ccccc12`, for which the half-inhibitory concentration (IC50) in [1] worked out at 14 µM; with K562, 11.2 µM; with A549 [2] it was 9.5 µM; in the data set on MRC5 it was 15.8 µM. Further, the “inhibition (INH)” value in the data set with A549 [3] is greater than 95%. Besides, the outcome in the data set with A549 [9] and with DNA was inactive. Moreover, the Activity in the data set with A549 [6] is given as 11.7%; with A549 [7] it was 5.4%; in data set [8], “Non-Toxic”.
For the compound `COC(=O)[C@H](Cc1c[nH]cn1)Nc1c2ccccc2nc2ccccc12`, the IC50 in the data set on K562 was 46.1 µM; in the data set with A549 [2] it was 34.3 µM; in the data set with MRC5 it was 65.1 µM.
As to `CCOC(=O)CCNc1c2ccccc2nc2ccccc12`, the IC50 was 13 µM in [1], 19.2 µM in the data set with K562, 6.15 µM in the data set on A549 [2] and 12.1 µM in the data set with MRC5. Also, the “inhibition (INH)” value in the data set on A549 [3] is given as greater than 95%. Further, the result with A549 [9] and in the data set with DNA was inactive. Moreover, the Activity is 3.7% in the data set on A549 [6], 1.2% in the data set on A549 [7] and “Non-Toxic” in data set [8].
`COC(=O)[C@H](Cc1ccccc1)Nc1c2ccccc2nc2ccccc12`: the IC50 in the data set on K562 is 40.6 µM; with A549 [2], 25.7 µM; with MRC5, 47.6 µM.
In the case of `COC(=O)CCCCCCCNc1c2ccccc2nc2ccccc12`, the figures for the IC50 with K562, in the data set on A549 [2] and in the data set on MRC5 were 62.9 µM, 62.6 µM and 49.8 µM, respectively.
As for `COc1cc(NS(C)(=O)=O)ccc1Nc1c2ccccc2nc2ccccc12` [AMSACRINE], the IC50 was 16 µM in data set [1], 13.8 µM in the data set on K562, 22.2 µM in the data set with A549 [2] and 15.4 µM with MRC5. For the same compound, the outcome with A549 [10], in the data set on A549 [11] and in the data set on DNA was Active. Also, the Activity is listed as 16.1% in the data set with A549 [6], 2.8% in the data set on A549 [7] and “Toxic” in [8].
As to `COC(=O)[C@H](Cc1cn(C)c2ccccc12)Nc1c2ccccc2nc2ccccc12`, the IC50 worked out at 46.6 µM with K562, 29.5 µM with A549 [2] and 56.1 µM with MRC5.
As for `CCCOC(=O)CCCNc1c2ccccc2nc2ccccc12`, the IC50 in [1] was determined as 16 µM; with K562, 21.8 µM; in the data set with A549 [2] it was 19.3 µM; in the data set with MRC5, 16.9 µM. The “inhibition (INH)” value in the data set with A549 [3] was greater than 95%. Moreover, the Activity is 18% with A549 [4]; 29% in the data set with A549 [5]; 12.5% in the data set on A549 [6]; 3.8% with A549 [7]; “Non-Toxic” in data set [8]. For the same compound, the outcome with DNA was Active.
